# Tested on: Fibroblast
# Assay: Multiplex assay against human fibroblast
# Type: toxicity, cell-based
# Procedure, shortened: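 Imaging took place on a CQ1 microscope at 37°C and 5% CO2 once compound had been added to live cells stained at seeding with Hoechst33342, BioTracker Green Microtubule Cytoskeleton Dye, MitoTracker Red and Annexin V Alexa Fluor 680. CellPathfinder machine-learning gating classed cells as Hoechst high-intensity objects or normal cells, classed normal cells as having healthy, pyknosed or fragmented nuclei, and classed pyknosed cells as mitotic or apoptotic. Tubulin, mitochondrial-mass and membrane-permeability phenotypes are per cents of the healthy-nucleus cells.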
# [1] = 12 h, 1 µM, compound concentration 1 uM, replicate 1
# [2] = 12 h, 1 µM, compound concentration 1 uM, replicate 2
# [3] = 12 h, 10 µM, compound concentration 10 uM, replicate 1
# [4] = 12 h, 10 µM, compound concentration 10 uM, replicate 2
# [5] = 24 h, 1 µM, compound concentration 1 uM, replicate 1
# [6] = 24 h, 1 µM, compound concentration 1 uM, replicate 2
# [7] = 24 h, 10 µM, compound concentration 10 uM, replicate 1
# [8] = 24 h, 10 µM, compound concentration 10 uM, replicate 2
smiles,measurement,setting,value
COc1cc2ncnc(Nc3ccc(F)c(Cl)c3)c2cc1NC(=O)/C=C/CN1CCCCC1 [DACOMITINIB ANHYDROUS],Population Apoptotic (%),[1],72%
same,Population Fragmented Nuclei (%),[1],33%
same,Population Healthy Nuclei (%),[1],52%
same,Population Hoechst High Intensity Objects (%),[1],17%
same,Population Membrane Permeable-Phenotype (%),[1],6%
same,Population Mitochondria Different-Phenotype (%),[1],8%
same,Population Mitotic Cells (%),[1],27%
same,Population Normal (%),[1],82%
same,Population Pyknosed Nuclei (%),[1],14%
same,Population Tubulin-Different-Phenotype (%),[1],46%
same,Total Cell Count,[1],248
same,Population Apoptotic (%),[2],66%
same,Population Fragmented Nuclei (%),[2],56%
same,Population Healthy Nuclei (%),[2],36%
same,Population Hoechst High Intensity Objects (%),[2],57%
same,Population Membrane Permeable-Phenotype (%),[2],12%
same,Population Mitochondria Different-Phenotype (%),[2],25%
same,Population Mitotic Cells (%),[2],33%
same,Population Normal (%),[2],42%
same,Population Pyknosed Nuclei (%),[2],6%
same,Population Tubulin-Different-Phenotype (%),[2],25%
same,Total Cell Count,[2],103
same,Population Apoptotic (%),[3],58%
same,Population Fragmented Nuclei (%),[3],30%
same,Population Healthy Nuclei (%),[3],53%
same,Population Hoechst High Intensity Objects (%),[3],14%
same,Population Membrane Permeable-Phenotype (%),[3],7%
same,Population Mitochondria Different-Phenotype (%),[3],3%
same,Population Mitotic Cells (%),[3],41%
same,Population Normal (%),[3],85%
same,Population Pyknosed Nuclei (%),[3],15%
same,Population Tubulin-Different-Phenotype (%),[3],7%
same,Total Cell Count,[3],214
same,Population Apoptotic (%),[4],28%
same,Population Fragmented Nuclei (%),[4],47%
same,Population Healthy Nuclei (%),[4],40%
same,Population Hoechst High Intensity Objects (%),[4],35%
same,Population Membrane Permeable-Phenotype (%),[4],20%
same,Population Mitochondria Different-Phenotype (%),[4],16%
same,Population Mitotic Cells (%),[4],71%
same,Population Normal (%),[4],64%
same,Population Pyknosed Nuclei (%),[4],11%
same,Population Tubulin-Different-Phenotype (%),[4],16%
same,Total Cell Count,[4],94
same,Population Apoptotic (%),[5],72%
same,Population Fragmented Nuclei (%),[5],28%
same,Population Healthy Nuclei (%),[5],54%
same,Population Hoechst High Intensity Objects (%),[5],30%
same,Population Mitochondria Different-Phenotype (%),[5],22%
same,Population Mitotic Cells (%),[5],28%
same,Population Normal (%),[5],69%
same,Population Pyknosed Nuclei (%),[5],17%
same,Population Tubulin-Different-Phenotype (%),[5],46%
same,Total Cell Count,[5],210
same,Population Apoptotic (%),[6],100%
same,Population Fragmented Nuclei (%),[6],51%
same,Population Healthy Nuclei (%),[6],40%
same,Population Hoechst High Intensity Objects (%),[6],57%
same,Population Membrane Permeable-Phenotype (%),[6],5%
same,Population Mitochondria Different-Phenotype (%),[6],16%
same,Population Mitotic Cells (%),[6],0%
same,Population Normal (%),[6],42%
same,Population Pyknosed Nuclei (%),[6],8%
same,Population Tubulin-Different-Phenotype (%),[6],16%
same,Total Cell Count,[6],106
same,Population Apoptotic (%),[7],58%
same,Population Fragmented Nuclei (%),[7],32%
same,Population Healthy Nuclei (%),[7],50%
same,Population Hoechst High Intensity Objects (%),[7],18%
same,Population Membrane Permeable-Phenotype (%),[7],6%
same,Population Mitochondria Different-Phenotype (%),[7],2%
same,Population Mitotic Cells (%),[7],41%
same,Population Normal (%),[7],81%
same,Population Pyknosed Nuclei (%),[7],17%
same,Population Tubulin-Different-Phenotype (%),[7],3%
same,Total Cell Count,[7],249
same,Population Apoptotic (%),[8],33%
same,Population Fragmented Nuclei (%),[8],53%
same,Population Healthy Nuclei (%),[8],36%
same,Population Hoechst High Intensity Objects (%),[8],30%
same,Population Membrane Permeable-Phenotype (%),[8],21%
same,Population Mitochondria Different-Phenotype (%),[8],13%
same,Population Mitotic Cells (%),[8],66%
same,Population Normal (%),[8],69%
same,Population Pyknosed Nuclei (%),[8],9%
same,Population Tubulin-Different-Phenotype (%),[8],17%
same,Total Cell Count,[8],91

# — ChEMBL document CHEMBL4689842, “EUbOPEN Chemogenomics Library wave 1” (2021)
